In ChEMBL document CHEMBL3272222, “Heterocyclic and piperonylic acid esters of 1-methyl-4-piperidinol as analgesics” (J Med Chem, 1977) one finds Activity and ED50 data, which are given here for 17 compounds.

Data set [1] relates to Mus musculus. Kind of data set: Analgesic activity in mouse at 20 mg/kg, sc by hot-plate assay. The format is functional, organism-based. Also noted: dose 20 mg/kg. In a few lines: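 Mouse hot-plate analgesia test. Compounds were given subcutaneously as water-soluble salts. ED50 values carry 95% confidence limits from probit analysis.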
Background: In hot-plate and tail-flick tests a longer latency is read as antinociception.

In data set [2] the test system is Mus musculus. Description: Analgesic activity in sc dosed mouse by hot-plate assay. The class given is functional. Put shortly: (§1)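 Mice dosed subcutaneously with compounds as water-soluble salts. ED50 in mg/kg, with 95% confidence limits from probit analysis. Overt toxicity was also noted at the doses given.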
Data set [3] deals with Mus musculus. Kind of data set: Analgesic activity in sc dosed mouse by tail-flick assay. The class given is functional.
The test system of data set [4] is Mus musculus. Kind of data set: Analgesic activity in sc dosed mouse assessed as inhibition of p-phenylquinone-induced abdominal-stretching. The format is functional.
The test system of data set [5] is Mus musculus. Description: Analgesic activity in mouse at 10 mg/kg, sc by tail-flick assay. The format is functional, organism-based. More on the design: dose 10 mg/kg.
In data set [6] the test system is Mus musculus. Description: Analgesic activity in mouse assessed as inhibition of p-phenylquinone-induced abdominal-stretching at 10 mg/kg, sc. The format is functional, organism-based. More on the design: dose 10 mg/kg. In a few lines: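 Mice were dosed subcutaneously with test compounds as water-soluble salts and then run in the tail-flick assay and in the p-phenylquinone-induced abdominal-stretching (PPQ) assay.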

Data set [7] relates to Mus musculus. Kind of data set: Toxicity in mouse at 20 mg/kg, sc. The class given is organism-based. More on the design: dose 20 mg/kg, route subcutaneous. To be noted: in vivo. Put shortly: (§2)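 Toxic signs were recorded in mice during analgesic testing after subcutaneous doses of the compounds, given as water-soluble salts.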
For data set [8], the target named is Opioid receptor (Rattus norvegicus) (UniProt P33533+P34975+P33535). The note with it: Brain.
Data set [9] deals with Mus musculus. Description: Analgesic activity in sc dosed mouse by Nilsen method. The format is functional. Put shortly: as §1
For data set [10], the system named is Mus musculus. Kind of data set: Toxicity in mouse at 40 mg/kg, sc. The format is organism-based. Also noted: dose 40 mg/kg, route subcutaneous. To be noted: in vivo. In a few lines: as §2
Data set [11] concerns Mus musculus. Description: Toxicity in mouse at 50 mg/kg, sc. The class given is organism-based. More on the design: dose 50 mg/kg, route subcutaneous. The note with it: in vivo. Put shortly: as §2
The test system of data set [12] is Rhesus monkey. Kind of data set: Toxicity in nonwithdrawn monkey assessed as mild abstinence signs at 6 mg/kg administered as single dose. The format is organism-based, Macaca mulatta. Also noted: dose 6 mg/kg. The note with it: in vivo.
For data set [13], the system named is Rhesus monkey. Kind of data set: Toxicity in nonwithdrawn monkey assessed as mild CNS depression at 6 mg/kg administered as single dose. The format is organism-based, Macaca mulatta. To be noted: in vivo. More on the design: dose 6 mg/kg.
The test system of data set [14] is Rhesus monkey. Description: Toxicity in monkey assessed as piloerection at 12 mg/kg administered as single dose. The note with it: in vivo. More on the design: dose 12 mg/kg. The format is organism-based, Macaca mulatta.
Data set [15] deals with Rhesus monkey. Kind of data set: Toxicity in monkey assessed as tremors at 12 mg/kg administered as single dose. The class given is organism-based, Macaca mulatta. Also noted: dose 12 mg/kg. To be noted: in vivo.
The test system of data set [16] is Rhesus monkey. Kind of data set: Toxicity in monkey assessed as retching at 12 mg/kg administered as single dose. The format is organism-based, Macaca mulatta. More on the design: dose 12 mg/kg. To be noted: in vivo.
The subject of data set [17] is Rhesus monkey. Description: Toxicity in monkey assessed as increased respiration at 12 mg/kg administered as single dose. The class given is organism-based, Macaca mulatta. More on the design: dose 12 mg/kg. The note with it: in vivo.
Data set [18] relates to Mus musculus. Kind of data set: Toxicity in mouse at 30 mg/kg, sc. The class given is organism-based. Also noted: dose 30 mg/kg, route subcutaneous. To be noted: in vivo. In a few lines:
as §2

Data set [19] concerns Rhesus monkey. Kind of data set: Toxicity in monkey assessed as morphine-like dependence liability. The class given is organism-based, Macaca mulatta. The note with it: in vivo. In a few lines:
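Physical dependence liability of the morphine type was assessed in Rhesus monkeys.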

Data set [20] relates to Rhesus monkey. Kind of data set: Toxicity in monkey assessed as increase in severity of abstinence signs at 6 mg/kg administered as single dose. The format is organism-based, Macaca mulatta. More on the design: dose 6 mg/kg. The note with it: in vivo. Put shortly:
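Rhesus monkeys were used in single-dose suppression tests for physical dependence. The compound was given at 6.0 mg/kg and the severity of abstinence signs was scored.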

Data set [21] concerns Mus musculus. Kind of data set: Toxicity in mouse at 60 mg/kg, sc. The format is organism-based. Also noted: dose 60 mg/kg, route subcutaneous. To be noted: in vivo. Put shortly: as §2

Activity calls are given as the source filed them. No cut-off for these calls is given here. Bounds are passed on as bounds.

Opioid receptor (Rattus norvegicus), sequence (P33533 whole entry, looked up): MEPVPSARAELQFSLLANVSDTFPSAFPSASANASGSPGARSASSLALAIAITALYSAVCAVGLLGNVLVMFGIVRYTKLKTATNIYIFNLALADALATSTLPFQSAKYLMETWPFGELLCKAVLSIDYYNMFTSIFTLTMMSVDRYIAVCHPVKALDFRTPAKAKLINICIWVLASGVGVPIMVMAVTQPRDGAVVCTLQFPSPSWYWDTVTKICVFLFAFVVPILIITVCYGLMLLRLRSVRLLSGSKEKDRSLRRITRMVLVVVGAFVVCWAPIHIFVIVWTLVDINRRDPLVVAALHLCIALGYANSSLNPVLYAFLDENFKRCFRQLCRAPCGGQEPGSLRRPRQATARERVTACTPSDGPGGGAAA
Opioid receptor (Rattus norvegicus), sequence (P33535 whole entry, looked up): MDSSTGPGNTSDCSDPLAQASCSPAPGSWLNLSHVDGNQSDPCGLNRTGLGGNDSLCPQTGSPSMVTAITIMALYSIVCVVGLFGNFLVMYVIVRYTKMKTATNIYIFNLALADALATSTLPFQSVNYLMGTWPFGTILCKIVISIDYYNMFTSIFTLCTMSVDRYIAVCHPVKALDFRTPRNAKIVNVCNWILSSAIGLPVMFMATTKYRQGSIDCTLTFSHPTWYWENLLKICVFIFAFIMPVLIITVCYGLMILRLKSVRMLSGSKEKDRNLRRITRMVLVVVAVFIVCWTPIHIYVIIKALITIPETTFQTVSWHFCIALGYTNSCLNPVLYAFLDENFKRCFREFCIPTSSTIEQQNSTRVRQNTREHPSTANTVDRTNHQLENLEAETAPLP
Opioid receptor (Rattus norvegicus), sequence (P34975 whole entry, looked up): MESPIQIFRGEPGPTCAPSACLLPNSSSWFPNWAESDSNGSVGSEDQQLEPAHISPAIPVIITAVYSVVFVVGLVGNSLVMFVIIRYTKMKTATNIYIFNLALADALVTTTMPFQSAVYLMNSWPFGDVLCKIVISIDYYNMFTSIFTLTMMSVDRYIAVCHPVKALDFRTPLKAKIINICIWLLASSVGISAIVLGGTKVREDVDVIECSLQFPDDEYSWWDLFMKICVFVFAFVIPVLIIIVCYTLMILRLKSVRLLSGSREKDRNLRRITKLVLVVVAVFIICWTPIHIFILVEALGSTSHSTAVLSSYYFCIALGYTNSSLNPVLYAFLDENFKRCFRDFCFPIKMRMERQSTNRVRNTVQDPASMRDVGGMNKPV

`Cc1ccc(C(=O)OC2CCN(C)CC2)cc1C`: the outcome with Mus musculus [1] was Active.

`CN1CCC(OC(=O)c2ccc(Br)o2)CC1.Cl` showed an ED50 in the data set on Mus musculus [2] of 17.7 mg/kg.

In the case of `CN1CCCC(COC(=O)c2ccc3c(c2)OCO3)C1.Cl` (stereo not given), the ED50 in the data set with Mus musculus [2] was determined as 22.7 mg/kg.

As to `Cc1[nH]c(C)c(C(=O)OC2CCN(C)CC2)c1C`, the ED50 with Mus musculus [3] came to 15.1 mg/kg; in the data set with Mus musculus [4], 15.1 mg/kg; in data set [8], 1 µM. Besides, the result in the data set on Mus musculus [5] and in the data set with Mus musculus [6] was Active. Besides, the Activity result with Mus musculus [7] is given as “Non-toxic”.

`CN1CCC(OC(=O)c2ccoc2)CC1.O=C(O)/C=C\C(=O)O`: in the data set on Mus musculus [2], the ED50 stood at 27.9 mg/kg.

In turn, `CCOC(=O)C1(c2ccccc2)CCN(C)CC1` showed an ED50 in data set [8] of 0.7 µM.

For the compound `CN1CCC(OC(=O)c2cccs2)CC1.Cl`, the ED50 in the data set on Mus musculus [2] was 13.3 mg/kg; in data set [8], greater than 100 µM. In the data set with Mus musculus [9], the ED50 result is “inactive”. Besides, in the data set on Mus musculus [10], the Activity result is given as “Non-toxic”.

In the data set on Mus musculus [2], `CN1CCC(OC(=O)c2ccncc2)CC1.O=C(O)/C=C\C(=O)O` yielded an ED50 of 44.2 mg/kg.

For `Cc1c(C(=O)OC2CCN(C)CC2)c(C)n(C)c1C`, the result with Mus musculus [1] was Active.

On to `CN1CCC(OC(=O)c2cnc3ccccc3n2)CC1`, for which the ED50 result in the data set with Mus musculus [2] is “inactive”.

For the compound `CN1CCC(OC(=O)c2ccc3ncccc3c2)CC1.Cl`, the ED50 in the data set on Mus musculus [2] was 9.3 mg/kg; in the data set on Mus musculus [9], 29.7 mg/kg; in data set [8], greater than 100 µM. Further, the Activity entry in the data set on Mus musculus [10] is on record as “Non-toxic”; in the data set with Mus musculus [11] it was “Toxic”.

Regarding `CN1CCC(OC(=O)c2ccc3c(c2)OCO3)CC1.Cl`, the Activity result in the data set on Rhesus monkey [12], in the data set with Rhesus monkey [13], in the data set with Rhesus monkey [14], with Rhesus monkey [15], in the data set on Rhesus monkey [16] and with Rhesus monkey [17] was “Toxic” each time. Besides, the Activity entry in the data set on Mus musculus [18] is reported as “Non-toxic”; with Rhesus monkey [19] it was “Non-toxic”; in the data set with Rhesus monkey [20], “Toxic”. Also, the ED50 in data set [8] was 30 µM.

`CN1CCC(OC(=O)c2ccco2)CC1.O=C(O)/C=C\C(=O)O` registered an ED50 in the data set with Mus musculus [2] of 12.5 mg/kg. In addition, the Activity result in the data set on Mus musculus [11] was “Non-toxic”.

For `Cc1ccc(C(=O)OC2CCN(C)CC2)s1`, the ED50 entry in the data set on Mus musculus [2] is “inactive”.

`CN1CCC(OC(=O)C2c3ccccc3Oc3ccccc32)CC1.Cl` gave an ED50 in the data set with Mus musculus [2] of 35 mg/kg.

The compound `CN1CCC(OC(=O)c2cnc3ccccc3c2)CC1.Cl` showed an ED50 in the data set with Mus musculus [2] of 11.2 mg/kg. In addition, the Activity result in the data set with Mus musculus [21] was “Non-toxic”.

As for `Cc1[nH]c(C)c(C(=O)OC2CCCN(C)C2)c1C` (stereo not given), in the data set with Mus musculus [2], the ED50 result was “inactive”.
